Test system: HEK-293T
Assay: Multiplex assay against HEK293T;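 for Population Tubulin-Different-Phenotype (%): share of the cells with healthy nuclei that show this phenotype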
Assay type: toxicity, cell-based
Settings: human
Outline: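 Cells stained live at seeding with Hoechst33342, BioTracker Green Microtubule Cytoskeleton Dye, MitoTracker Red and Annexin V Alexa Fluor 680 were imaged on a CQ1 microscope at 37°C and 5% CO2 after compound addition. Their classification by CellPathfinder machine-learning gating ran from Hoechst high-intensity objects versus normal cells, to healthy, pyknosed or fragmented nuclei among normal cells, to mitotic or apoptotic among pyknosed cells. Tubulin, mitochondrial-mass and membrane-permeability phenotypes are per cents of healthy-nucleus cells.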

[1] = 12 h, 1 µM, compound concentration 1 uM, replicate 1
[2] = 12 h, 1 µM, compound concentration 1 uM, replicate 2
[3] = 12 h, 10 µM, compound concentration 10 uM, replicate 1
[4] = 12 h, 10 µM, compound concentration 10 uM, replicate 2
[5] = 24 h, 1 µM, compound concentration 1 uM, replicate 1
[6] = 24 h, 1 µM, compound concentration 1 uM, replicate 2
[7] = 24 h, 10 µM, compound concentration 10 uM, replicate 1
[8] = 24 h, 10 µM, compound concentration 10 uM, replicate 2

Compound: CN(C)CCOc1ccc(-c2nc(-c3ccncc3)c(-c3ccc4c(c3)CC/C4=N\O)[nH]2)cc1 [SB590885]
- Population Apoptotic (%) [1]: 25%
- Population Fragmented Nuclei (%) [1]: 15%
- Population Healthy Nuclei (%) [1]: 65%
- Population Hoechst High Intensity Objects (%) [1]: 22%
- Population Membrane Permeable-Phenotype (%) [1]: 30%
- Population Mitochondria Different-Phenotype (%) [1]: 8%
- Population Mitotic Cells (%) [1]: 74%
- Population Normal (%) [1]: 77%
- Population Pyknosed Nuclei (%) [1]: 18%
- Population Tubulin-Different-Phenotype (%) [1]: 44%
- Total Cell Count [1]: 678
- Population Apoptotic (%) [2]: 17%
- Population Fragmented Nuclei (%) [2]: 2%
- Population Healthy Nuclei (%) [2]: 88%
- Population Hoechst High Intensity Objects (%) [2]: 12%
- Population Membrane Permeable-Phenotype (%) [2]: 12%
- Population Mitochondria Different-Phenotype (%) [2]: 23%
- Population Mitotic Cells (%) [2]: 82%
- Population Normal (%) [2]: 87%
- Population Pyknosed Nuclei (%) [2]: 8%
- Population Tubulin-Different-Phenotype (%) [2]: 76%
- Total Cell Count [2]: 1120
- Population Apoptotic (%) [3]: 28%
- Population Fragmented Nuclei (%) [3]: 12%
- Population Healthy Nuclei (%) [3]: 69%
- Population Hoechst High Intensity Objects (%) [3]: 9%
- Population Membrane Permeable-Phenotype (%) [3]: 4%
- Population Mitochondria Different-Phenotype (%) [3]: 8%
- Population Mitotic Cells (%) [3]: 71%
- Population Normal (%) [3]: 90%
- Population Pyknosed Nuclei (%) [3]: 18%
- Population Tubulin-Different-Phenotype (%) [3]: 5%
- Total Cell Count [3]: 676
- Population Apoptotic (%) [4]: 8%
- Population Fragmented Nuclei (%) [4]: 7%
- Population Healthy Nuclei (%) [4]: 87%
- Population Hoechst High Intensity Objects (%) [4]: 1%
- Population Membrane Permeable-Phenotype (%) [4]: 3%
- Population Mitotic Cells (%) [4]: 91%
- Population Normal (%) [4]: 98%
- Population Pyknosed Nuclei (%) [4]: 4%
- Population Tubulin-Different-Phenotype (%) [4]: 9%
- Total Cell Count [4]: 1929
- Population Apoptotic (%) [5]: 24%
- Population Fragmented Nuclei (%) [5]: 15%
- Population Healthy Nuclei (%) [5]: 69%
- Population Hoechst High Intensity Objects (%) [5]: 24%
- Population Membrane Permeable-Phenotype (%) [5]: 23%
- Population Mitochondria Different-Phenotype (%) [5]: 14%
- Population Mitotic Cells (%) [5]: 75%
- Population Normal (%) [5]: 75%
- Population Pyknosed Nuclei (%) [5]: 15%
- Population Tubulin-Different-Phenotype (%) [5]: 48%
- Total Cell Count [5]: 670
- Population Apoptotic (%) [6]: 10%
- Population Fragmented Nuclei (%) [6]: 6%
- Population Healthy Nuclei (%) [6]: 86%
- Population Hoechst High Intensity Objects (%) [6]: 18%
- Population Membrane Permeable-Phenotype (%) [6]: 27%
- Population Mitochondria Different-Phenotype (%) [6]: 7%
- Population Mitotic Cells (%) [6]: 89%
- Population Normal (%) [6]: 81%
- Population Pyknosed Nuclei (%) [6]: 6%
- Population Tubulin-Different-Phenotype (%) [6]: 65%
- Total Cell Count [6]: 1437
- Population Apoptotic (%) [7]: 20%
- Population Fragmented Nuclei (%) [7]: 9%
- Population Healthy Nuclei (%) [7]: 85%
- Population Hoechst High Intensity Objects (%) [7]: 5%
- Population Membrane Permeable-Phenotype (%) [7]: 10%
- Population Mitochondria Different-Phenotype (%) [7]: 5%
- Population Mitotic Cells (%) [7]: 79%
- Population Normal (%) [7]: 94%
- Population Pyknosed Nuclei (%) [7]: 5%
- Population Tubulin-Different-Phenotype (%) [7]: 8%
- Total Cell Count [7]: 810
- Population Apoptotic (%) [8]: 1%
- Population Fragmented Nuclei (%) [8]: 24%
- Population Healthy Nuclei (%) [8]: 73%
- Population Hoechst High Intensity Objects (%) [8]: 3%
- Population Membrane Permeable-Phenotype (%) [8]: 7%
- Population Mitochondria Different-Phenotype (%) [8]: 1%
- Population Mitotic Cells (%) [8]: 98%
- Population Normal (%) [8]: 96%
- Population Pyknosed Nuclei (%) [8]: 2%
- Population Tubulin-Different-Phenotype (%) [8]: 10%
- Total Cell Count [8]: 3237

Compound: N#Cc1cnc(Nc2cc(NC[C@H]3CNCCO3)c(C(F)(F)F)cn2)cn1 [SRA-737]
- Population Apoptotic (%) [1]: 16%
- Population Fragmented Nuclei (%) [1]: 13%
- Population Healthy Nuclei (%) [1]: 66%
- Population Hoechst High Intensity Objects (%) [1]: 13%
- Population Membrane Permeable-Phenotype (%) [1]: 3%
- Population Mitochondria Different-Phenotype (%) [1]: 3%
- Population Mitotic Cells (%) [1]: 83%
- Population Normal (%) [1]: 86%
- Population Pyknosed Nuclei (%) [1]: 19%
- Population Tubulin-Different-Phenotype (%) [1]: 3%
- Total Cell Count [1]: 617
- Population Apoptotic (%) [2]: 12%
- Population Fragmented Nuclei (%) [2]: 11%
- Population Healthy Nuclei (%) [2]: 84%
- Population Hoechst High Intensity Objects (%) [2]: 2%
- Population Membrane Permeable-Phenotype (%) [2]: 2%
- Population Mitochondria Different-Phenotype (%) [2]: 7%
- Population Mitotic Cells (%) [2]: 87%
- Population Normal (%) [2]: 97%
- Population Pyknosed Nuclei (%) [2]: 3%
- Population Tubulin-Different-Phenotype (%) [2]: 5%
- Total Cell Count [2]: 2034
- Population Apoptotic (%) [3]: 20%
- Population Fragmented Nuclei (%) [3]: 10%
- Population Healthy Nuclei (%) [3]: 69%
- Population Hoechst High Intensity Objects (%) [3]: 14%
- Population Mitochondria Different-Phenotype (%) [3]: 6%
- Population Mitotic Cells (%) [3]: 79%
- Population Normal (%) [3]: 85%
- Population Pyknosed Nuclei (%) [3]: 20%
- Population Tubulin-Different-Phenotype (%) [3]: 5%
- Total Cell Count [3]: 721
- Population Apoptotic (%) [4]: 13%
- Population Fragmented Nuclei (%) [4]: 6%
- Population Healthy Nuclei (%) [4]: 85%
- Population Hoechst High Intensity Objects (%) [4]: 3%
- Population Membrane Permeable-Phenotype (%) [4]: 2%
- Population Mitochondria Different-Phenotype (%) [4]: 16%
- Population Mitotic Cells (%) [4]: 86%
- Population Normal (%) [4]: 96%
- Population Pyknosed Nuclei (%) [4]: 8%
- Population Tubulin-Different-Phenotype (%) [4]: 16%
- Total Cell Count [4]: 1376
- Population Apoptotic (%) [5]: 9%
- Population Fragmented Nuclei (%) [5]: 10%
- Population Healthy Nuclei (%) [5]: 77%
- Population Hoechst High Intensity Objects (%) [5]: 7%
- Population Membrane Permeable-Phenotype (%) [5]: 5%
- Population Mitochondria Different-Phenotype (%) [5]: 2%
- Population Mitotic Cells (%) [5]: 90%
- Population Normal (%) [5]: 92%
- Population Pyknosed Nuclei (%) [5]: 11%
- Population Tubulin-Different-Phenotype (%) [5]: 4%
- Total Cell Count [5]: 740
- Population Apoptotic (%) [6]: 5%
- Population Fragmented Nuclei (%) [6]: 34%
- Population Healthy Nuclei (%) [6]: 63%
- Population Hoechst High Intensity Objects (%) [6]: 4%
- Population Membrane Permeable-Phenotype (%) [6]: 8%
- Population Mitochondria Different-Phenotype (%) [6]: 1%
- Population Mitotic Cells (%) [6]: 94%
- Population Normal (%) [6]: 95%
- Population Pyknosed Nuclei (%) [6]: 2%
- Population Tubulin-Different-Phenotype (%) [6]: 10%
- Total Cell Count [6]: 3420
- Population Apoptotic (%) [7]: 25%
- Population Fragmented Nuclei (%) [7]: 10%
- Population Healthy Nuclei (%) [7]: 70%
- Population Hoechst High Intensity Objects (%) [7]: 10%
- Population Membrane Permeable-Phenotype (%) [7]: 4%
- Population Mitochondria Different-Phenotype (%) [7]: 6%
- Population Mitotic Cells (%) [7]: 75%
- Population Normal (%) [7]: 89%
- Population Pyknosed Nuclei (%) [7]: 18%
- Population Tubulin-Different-Phenotype (%) [7]: 15%
- Total Cell Count [7]: 729
- Population Apoptotic (%) [8]: 21%
- Population Fragmented Nuclei (%) [8]: 12%
- Population Healthy Nuclei (%) [8]: 64%
- Population Hoechst High Intensity Objects (%) [8]: 8%
- Population Membrane Permeable-Phenotype (%) [8]: 7%
- Population Mitochondria Different-Phenotype (%) [8]: 17%
- Population Mitotic Cells (%) [8]: 78%
- Population Normal (%) [8]: 91%
- Population Pyknosed Nuclei (%) [8]: 22%
- Population Tubulin-Different-Phenotype (%) [8]: 44%
- Total Cell Count [8]: 1254
